The source of these data is ChEMBL document CHEMBL1137994, “Bis[3-(4'-substituted phenyl)prop-2-ene]disulfides as a new class of antihyperlipidemic compounds” (2004).

Assay [1] has as its system Rattus norvegicus. The experiment in a line: Creatinine level in serum upon single dose administration was determined as measure of nephrotoxicity; Normal range = 0.20-0.80 mg/dL. It is filed as functional, organism-based. The procedure, abridged: (§1)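 Nephrotoxicity was assessed after a single dose of compound by measuring serum blood urea nitrogen and creatinine in mg/dL by cited methods. Values are mean ± SE against a normal range.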

For assay [2], the system named is Rattus norvegicus. As to the kind of experiment: Alanine transferase (GPT) enzyme level in serum upon administration of five doses was determined as measure of hepatotoxicity; Normal range = 18-30 IU. It is filed as functional. The procedure, abridged:
(§2)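 Oral dosing of the compounds as aqueous suspensions, given either as a single dose or as five doses. Hepatotoxicity was assessed from serum alanine transferase and aspartate transferase (IU) and alkaline phosphatase (KA units). Each marker was set against the normal ranges listed.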

In assay [3] the test system is Rattus norvegicus. As to the kind of experiment: Alkaline phosphatase enzyme level in serum upon administration of five doses was determined as measure of hepatotoxicity; Normal range = 14-32 KA units. It is filed as functional. The method in brief: as §2
The test system of assay [4] is Rattus norvegicus. The experiment in a line: Percent decrease in weight of serum cholesterol after treatment with compound at 20 mg/kg dose for seven days. It is filed as functional. The procedure, abridged:
(§3)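 Male Wistar rats, six per group, were fed a 5% cholesterol diet for 1 week. They were dosed orally at the same time with 20 mg/kg bwt as a suspension in water, and the experiment was run three times. Serum and liver cholesterol were measured by the Zlatkis method, and liver triglyceride by the Van Handel–Zilversmit method, on about 1 g of saline-washed tissue.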

Assay [5] has as its system Rattus norvegicus. The experiment in a line: Blood urea nitrogen level in serum upon administration of five doses was determined as measure of nephrotoxicity; Normal range = 5-29 mg/dL. The assay is classed as functional, organism-based. The method in brief: (§4)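 Nephrotoxicity was assessed after five doses of compound by measuring serum blood urea nitrogen and creatinine in mg/dL by cited methods. Values are mean ± SE against a normal range.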

Assay [6] concerns Rattus norvegicus. As to the kind of experiment: Weight of triglyceride in liver wet tissue after treatment with compound at 20 mg/kg dose for seven days. It is filed as functional. The procedure, abridged:
(§5)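 Male Wistar rats, six per group, were fed a 5% cholesterol diet for one week while receiving compound at 20 mg/kgbwt orally as a suspension in water. Serum was separated, and about 1 g of liver, washed in ice-cold 0.85% NaCl, was taken for lipids. Cholesterol was measured by the Zlatkis method and liver triglyceride by the Van Handel–Zilversmit method. The run was repeated three times; values are mean ± SE.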

The test system of assay [7] is Rattus norvegicus. The experiment in a line: Blood urea nitrogen level in serum upon single dose administration was determined as measure of nephrotoxicity; Normal range = 5-29 mg/dL. It is filed as functional, organism-based. The method in brief:
as §1

Assay [8] concerns the target T1, 3-hydroxy-3-methylglutaryl-coenzyme A reductase (Rattus norvegicus) (UniProt P51639).
T1 sequence (whole entry): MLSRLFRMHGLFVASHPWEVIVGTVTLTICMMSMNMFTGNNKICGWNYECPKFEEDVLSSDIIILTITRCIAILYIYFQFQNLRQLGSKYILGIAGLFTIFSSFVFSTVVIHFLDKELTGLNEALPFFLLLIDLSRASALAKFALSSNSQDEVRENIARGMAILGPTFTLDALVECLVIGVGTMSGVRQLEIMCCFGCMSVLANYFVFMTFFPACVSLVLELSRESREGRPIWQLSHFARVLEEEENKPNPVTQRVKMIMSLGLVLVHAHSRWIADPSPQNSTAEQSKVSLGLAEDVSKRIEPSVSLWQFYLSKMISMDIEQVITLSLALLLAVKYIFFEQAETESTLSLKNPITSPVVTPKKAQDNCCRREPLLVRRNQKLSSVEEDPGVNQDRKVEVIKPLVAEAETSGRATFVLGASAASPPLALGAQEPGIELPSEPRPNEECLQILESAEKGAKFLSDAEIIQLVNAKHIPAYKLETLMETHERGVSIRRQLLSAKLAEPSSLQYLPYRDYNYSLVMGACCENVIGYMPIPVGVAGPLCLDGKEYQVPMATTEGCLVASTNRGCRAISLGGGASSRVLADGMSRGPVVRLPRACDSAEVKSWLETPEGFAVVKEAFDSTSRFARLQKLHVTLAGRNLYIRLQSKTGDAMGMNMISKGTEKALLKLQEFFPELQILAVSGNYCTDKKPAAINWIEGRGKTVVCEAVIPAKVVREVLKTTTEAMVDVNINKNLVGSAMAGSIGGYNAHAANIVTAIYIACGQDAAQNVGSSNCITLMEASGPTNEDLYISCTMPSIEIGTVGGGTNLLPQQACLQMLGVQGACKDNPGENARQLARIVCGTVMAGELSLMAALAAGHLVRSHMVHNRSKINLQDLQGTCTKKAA
The experiment in a line: Ratio of HMG-CoA reductase to mevalinate. The method in brief: (§6)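 Male Wistar rats, six per group, received a 5% cholesterol diet for 1 week plus an oral 20 mg/kg bwt dose given as a suspension in water. The experiment was run three times. Hepatic HMG-CoA reductase activity was determined by the Venugopala Rao method and expressed as the HMG-CoA/mevalonate ratio.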

In assay [9] the test system is Rattus norvegicus. As to the kind of experiment: Creatinine level in serum upon administration of five doses was determined as measure of nephrotoxicity; Normal range = 0.20-0.80 mg/dL. It is filed as functional, organism-based. The method in brief:
as §4

The target in assay [10] is T1, 3-hydroxy-3-methylglutaryl-coenzyme A reductase (Rattus norvegicus). The experiment in a line: Percent decrease in HMG-CoA reductase activity in rat. The method in brief: as §6
Assay [11] concerns Rattus norvegicus. The experiment in a line: Percent decrease in weight of triglyceride in liver wet tissue after treatment with compound at 20 mg/kg dose for seven days. The assay is classed as functional. The procedure, abridged:
as §3

In assay [12] the test system is Rattus norvegicus. As to the kind of experiment: Percent decrease in weight of cholesterol in liver wet tissue after treatment with compound at 20 mg/kg dose for seven days. The assay is classed as functional. The method in brief:
as §3

For assay [13], the system named is Rattus norvegicus. The experiment in a line: Alanine transferase (GPT) enzyme level in serum upon single dose administration was determined as measure of hepatotoxicity; Normal range = 18-30 IU. The assay is classed as functional. The procedure, abridged:
as §2

Assay [14] deals with Rattus norvegicus. The experiment in a line: Weight of cholesterol in liver wet tissue after treatment with compound at 20 mg/kg dose for seven days. The assay is classed as functional. The procedure, abridged:
as §5

The test system of assay [15] is Rattus norvegicus. The experiment in a line: Weight of serum cholesterol after treatment with compound at 20 mg/kg dose for seven days. It is filed as functional. The procedure, abridged: as §5
In assay [16] the test system is Rattus norvegicus. The experiment in a line: Aspartate transferase (GOT) enzyme level in serum upon administration of five doses was determined as measure of hepatotoxicity; Normal range = 46-81 IU. It is filed as functional. The method in brief: as §2
In assay [17] the test system is Rattus norvegicus. The experiment in a line: Alkaline phosphatase enzyme level in serum upon single dose administration was determined as measure of hepatotoxicity; Normal range = 14-32 KA units. The assay is classed as functional. The procedure, abridged:
as §2

Assay [18] deals with Rattus norvegicus. As to the kind of experiment: Aspartate transferase (GOT) enzyme level in serum upon single dose administration was determined as measure of hepatotoxicity; Normal range = 46-81 IU. The assay is classed as functional. The procedure, abridged: as §2
Assay [19] has as its system Rattus norvegicus. As to the kind of experiment: Alkaline phosphatase enzyme level upon single dose administration was determined as measure of hepatotoxicity; Normal range = 14-32 KA units. It is filed as functional. The procedure, abridged:
as §2

With `C(=C\c1ccccc1)/CSSC/C=C/c1ccccc1`, the Level in the assay with Rattus norvegicus [1] stood at 0.58 mg/dL; in the assay on Rattus norvegicus [5], 7.37 mg/dL; in the assay on Rattus norvegicus [7], 12.4 mg/dL; in the assay on Rattus norvegicus [9], 0.57 mg/dL. For the same compound, the Activity in the assay with Rattus norvegicus [2] amounted to 27 IU; in the assay on Rattus norvegicus [3], 33.6 KA Units; in the assay with Rattus norvegicus [13], 17.5 IU; in the assay on Rattus norvegicus [16], 39 IU; in the assay with Rattus norvegicus [17] it was 34 KA Units; in the assay with Rattus norvegicus [18], 51 IU. The Decrease with Rattus norvegicus [4] amounted to 3.63%; in assay [10], 5.9%; with Rattus norvegicus [11], 4.9%; with Rattus norvegicus [12], 2%. Further, the figures for the Weight in the assay with Rattus norvegicus [6], with Rattus norvegicus [14] and with Rattus norvegicus [15] were 14.2 mg/g, 4.86 mg/g and 60.95 mg/dL, respectively. In assay [8], the Ratio is 1.72.

Turning to `COc1ccc(/C=C/CSSC/C=C/c2ccc(OC)cc2)cc1`, the Activity in the assay on Rattus norvegicus [19] worked out at 45.6 KA Units; with Rattus norvegicus [2], 23 IU; in the assay with Rattus norvegicus [3], 25.2 KA Units; with Rattus norvegicus [13], 26.5 IU; in the assay with Rattus norvegicus [16], 29.5 IU; with Rattus norvegicus [18], 49 IU. In addition, the Level was 0.59 mg/dL in the assay on Rattus norvegicus [1], 8.48 mg/dL in the assay with Rattus norvegicus [5], 7.43 mg/dL with Rattus norvegicus [7] and 0.49 mg/dL in the assay with Rattus norvegicus [9]. For the same compound, the Decrease turned out to be 2.05% in the assay on Rattus norvegicus [4], 3.69% in [10], 4.91% with Rattus norvegicus [11] and 1.2% in the assay on Rattus norvegicus [12]. For the same compound, the values for the Weight in the assay on Rattus norvegicus [6], in the assay with Rattus norvegicus [14] and in the assay with Rattus norvegicus [15] were 14.8 mg/g, 4.9 mg/g and 61.95 mg/dL, respectively. Further, the Ratio in [8] was determined as 1.68.

`CC[C@H](C)C(=O)O[C@H]1C[C@@H](C)C=C2C=C[C@H](C)[C@H](CC[C@@H]3C[C@@H](O)CC(=O)O3)[C@H]21` [LOVASTATIN]: the Decrease is 31.2% in the assay with Rattus norvegicus [4], 35.4% in assay [10], 36.91% in the assay on Rattus norvegicus [11] and 42.3% in the assay on Rattus norvegicus [12]. The Weight in the assay with Rattus norvegicus [6] amounted to 9.86 mg/g; in the assay on Rattus norvegicus [14], 2.84 mg/g; in the assay with Rattus norvegicus [15], 43.5 mg/dL. For the same compound, in assay [8], the Ratio came out at 2.2.

For `O=C(O)c1ccc(/C=C/CSSC/C=C/c2ccc(C(=O)O)cc2)cc1`, the Level in the assay on Rattus norvegicus [1] stood at 0.61 mg/dL; with Rattus norvegicus [5], 17.4 mg/dL; in the assay on Rattus norvegicus [7] it was 20.2 mg/dL; in the assay on Rattus norvegicus [9], 0.7 mg/dL. Besides, the Activity with Rattus norvegicus [2] worked out at 28 IU; in the assay with Rattus norvegicus [3] it was 32.8 KA Units; in the assay with Rattus norvegicus [13] it was 25 IU; with Rattus norvegicus [16] it was 56 IU; in the assay with Rattus norvegicus [17], 31 KA Units; in the assay with Rattus norvegicus [18], 53 IU. For the same compound, the Decrease in the assay on Rattus norvegicus [4] is 7.01%; in assay [10] it was 24.2%; in the assay with Rattus norvegicus [11], 8.28%; in the assay with Rattus norvegicus [12] it was 13.3%. In addition, the figures for the Weight in the assay on Rattus norvegicus [6], with Rattus norvegicus [14] and in the assay with Rattus norvegicus [15] were 14.3 mg/g, 4.3 mg/g and 58.82 mg/dL, respectively. Besides, the Ratio in [8] was found to be 2.02.

Regarding `C=CCS[S+]([O-])CC=C` (stereo unspecified) [ALLICIN], the Decrease in the assay on Rattus norvegicus [4] turned out to be 20.5%; in assay [10] it was 27.6%; in the assay with Rattus norvegicus [11], 39.6%; in the assay on Rattus norvegicus [12], 27.6%. Besides, the figures for the Weight with Rattus norvegicus [6], with Rattus norvegicus [14] and with Rattus norvegicus [15] were 9.44 mg/g, 3.59 mg/g and 50.25 mg/dL, respectively. Besides, the Ratio in assay [8] came out at 2.07.

Turning to `Nc1ccc(/C=C/CSSC/C=C/c2ccc(N)cc2)cc1`, the Level in the assay with Rattus norvegicus [1] is 0.55 mg/dL; in the assay with Rattus norvegicus [5], 14.6 mg/dL; in the assay on Rattus norvegicus [7], 13 mg/dL; in the assay on Rattus norvegicus [9] it was 0.84 mg/dL. Besides, the Activity was 21 IU in the assay on Rattus norvegicus [2]; 46.9 KA Units in the assay with Rattus norvegicus [3]; 26.5 IU in the assay with Rattus norvegicus [13]; 37 IU in the assay with Rattus norvegicus [16]; 40.6 KA Units in the assay with Rattus norvegicus [17]; 51.5 IU with Rattus norvegicus [18]. For the same compound, the Decrease was 5.5% with Rattus norvegicus [4], 7.5% in assay [10], 6.71% in the assay with Rattus norvegicus [11] and 3.13% in the assay on Rattus norvegicus [12]. Further, the Weight stood at 14.6 mg/g in the assay on Rattus norvegicus [6], 4.81 mg/g with Rattus norvegicus [14] and 59.76 mg/dL in the assay with Rattus norvegicus [15]. The Ratio in [8] came to 1.74.

As to `O=[N+]([O-])c1ccc(/C=C/CSSC/C=C/c2ccc([N+](=O)[O-])cc2)cc1`, the Level amounted to 0.4 mg/dL in the assay with Rattus norvegicus [1], 6.48 mg/dL in the assay on Rattus norvegicus [5], 7.65 mg/dL in the assay on Rattus norvegicus [7] and 0.8 mg/dL in the assay with Rattus norvegicus [9]. The Activity was 15.5 IU in the assay with Rattus norvegicus [2]; 48 KA Units with Rattus norvegicus [3]; 21 IU in the assay on Rattus norvegicus [13]; 49 IU with Rattus norvegicus [16]; 29.5 KA Units in the assay on Rattus norvegicus [17]; 51 IU in the assay with Rattus norvegicus [18]. Besides, the Decrease with Rattus norvegicus [4] is 30.2%; in [10] it was 55.7%; in the assay on Rattus norvegicus [11] it was 9.21%; in the assay on Rattus norvegicus [12], 36.5%. The Weight in the assay on Rattus norvegicus [6] was 14.8 mg/g; in the assay with Rattus norvegicus [14], 3.15 mg/g; in the assay on Rattus norvegicus [15], 44.15 mg/dL. The Ratio in [8] was 2.53.
